Drawing on ChEMBL document CHEMBL1149561, “Synthesis of benzothiazole semicarbazones as novel anticonvulsants--the role of hydrophobic domain” (Bioorg Med Chem Lett, 2007), this text covers Activity and logP for 16 compounds.

The subject of series [1] is Mus musculus. The series is described as follows: Neurotoxicity in Swiss Albino mouse at 30 mg/kg after 4 hrs by rotarod test. The format is toxicity, organism-based. Set-up: dose 30 mg/kg. To be noted: in vivo. The procedure, abridged: (§1)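 Swiss albino mice received 30 mg/kg i.p. Motor impairment scored on the rotarod 0.5 and 4 h after dosing. Results given as number of animals showing toxicity over number tested.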
In general terms: The rotarod test checks motor coordination on a turning rod.

The subject of series [2] is Mus musculus. The series is described as follows: Neurotoxicity in Swiss Albino mouse at 30 mg/kg after 0.5 hrs by rotarod test. The format is toxicity, organism-based. Also noted: dose 30 mg/kg. To be noted: in vivo. The procedure, abridged: as §1
Series [3] concerns Mus musculus. As to the kind of experiment: Anticonvulsant activity in Swiss Albino mouse at 30 mg/kg after 0.5 hrs by MES screen test. The series is classed as functional. The procedure, abridged:
(§2)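 Swiss albino mice (25–30 g) given 30 mg/kg i.p. Maximal electroshock (MES) seizure test run 0.5 and 4 h after dosing. Activity read out as % of animals protected. Phenytoin at 30 mg/kg i.p. served as standard.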

Series [4] deals with Mus musculus. The series is described as follows: Anticonvulsant activity in swiss Albino mouse at 30 mg/kg after 4 hrs by MES screen test. The format is functional. A digest of the protocol: as §2
Series [5] in a line: Lipophilicity, log P of the compound. To be noted: octanol/water. The format is physicochemical.

Regarding `COc1ccc(/C(C)=N/NC(=O)Nc2nc3ccc(C)cc3s2)cc1`, the Activity entry in the series on Mus musculus [1] was “Not Active”; with Mus musculus [2], “Not Active”; in the series on Mus musculus [3], 83.3%; in the series with Mus musculus [4] it was 83.3%.
Take `COc1ccc2nc(NC(=O)N/N=C(\C)c3ccc(O)cc3)sc2c1`: the Activity in the series with Mus musculus [3] stood at 66.6%; with Mus musculus [4] it was 50%.
`C/C(=N\NC(=O)Nc1nc2ccc(C)cc2s1)c1ccc(O)cc1`: the Activity with Mus musculus [3] and in the series with Mus musculus [4] was 66.6% each time.
For the compound `O=C(NN=C(c1ccccc1)c1ccccc1)Nc1nc2ccc(Cl)cc2s1`, the Activity with Mus musculus [3] was 50%; with Mus musculus [4], 33.3%.
Take `COc1ccc2nc(NC(=O)N/N=C(\C)c3ccccc3)sc2c1`: the Activity entry was “Not Active” in the series on Mus musculus [1], “Not Active” in the series on Mus musculus [2], 83.3% with Mus musculus [3] and 66.6% in the series with Mus musculus [4].
For `C/C(=N\NC(=O)Nc1nc2ccc(C)cc2s1)c1ccc([N+](=O)[O-])cc1`, the Activity entry in the series on Mus musculus [1] is “Not Active”; in the series with Mus musculus [2], “Not Active”; with Mus musculus [3] it was 100%; in the series on Mus musculus [4] it was 100%. In series [5], the logP (commonly a log measure of how a compound divides between an organic and an aqueous phase) worked out at 3.22.
Regarding `C/C(=N\NC(=O)Nc1nc2ccc(Cl)cc2s1)c1ccccc1`, the Activity entry in the series with Mus musculus [1] is given as “Not Active”; in the series with Mus musculus [2], “Not Active”; in the series with Mus musculus [3], 100%; with Mus musculus [4] it was 83.3%. The compound also yielded a logP in series [5] of 3.12.
For `COc1ccc(/C(C)=N/NC(=O)Nc2nc3ccc(Cl)cc3s2)cc1`, the Activity in the series with Mus musculus [3] and with Mus musculus [4] was 66.6% each time.
As to `C/C(=N\NC(=O)Nc1nc2ccc(Cl)cc2s1)c1ccc([N+](=O)[O-])cc1`, the Activity in the series with Mus musculus [3] and with Mus musculus [4] was 33.3% each time.
In the case of `C/C(=N\NC(=O)Nc1nc2ccc(C)cc2s1)c1ccccc1`, the Activity in the series on Mus musculus [3] and in the series with Mus musculus [4] was 33.3% in each case.
For the compound `COc1ccc2nc(NC(=O)N/N=C(\C)c3ccc([N+](=O)[O-])cc3)sc2c1`, the Activity result in the series with Mus musculus [1] is “Not Active”; in the series with Mus musculus [2], “Not Active”; in the series with Mus musculus [3] it was 100%; with Mus musculus [4] it was 100%.
As to `C/C(=N\NC(=O)Nc1nc2ccc(Cl)cc2s1)c1ccc(O)cc1`, the Activity with Mus musculus [3] and in the series with Mus musculus [4] was 50% each time.
On to `COc1ccc2nc(NC(=O)NN=C(c3ccccc3)c3ccccc3)sc2c1`, for which the Activity entry in the series on Mus musculus [1] was “Not Active”; in the series on Mus musculus [2] it was “Not Active”; in the series with Mus musculus [3] it was 100%; in the series on Mus musculus [4] it was 100%.
For the compound `O=C1NC(=O)C(c2ccccc2)(c2ccccc2)N1` [PHENYTOIN], the Activity result with Mus musculus [1] is on record as “Not Active”; in the series on Mus musculus [2] it was “Not Active”; in the series with Mus musculus [3] it was 100%; with Mus musculus [4], 100%.
As to `COc1ccc(/C(C)=N/NC(=O)Nc2nc3ccc(OC)cc3s2)cc1`, the Activity entry is reported as “Not Active” in the series on Mus musculus [1], “Not Active” in the series on Mus musculus [2], 83.3% with Mus musculus [3] and 83.3% with Mus musculus [4].
For `Cc1ccc2nc(NC(=O)NN=C(c3ccccc3)c3ccccc3)sc2c1`, the Activity in the series on Mus musculus [3] and with Mus musculus [4] was 33.3% each time.
